Results taken from ChEMBL document CHEMBL4765392, “Development of coumarine derivatives as potent anti-filovirus entry inhibitors targeting viral glycoprotein” (Eur J Med Chem, 2020).

Tests used:
[1] = Inhibition of envelope glycoprotein in HIV pseudotyped Zaire Ebolavirus infected in human A549 cells assessed as reduction in virus entry measured after 48 hrs by luciferase reporter gene assay; type: cell-based; conditions: A549, 48 h
Procedure, shortened: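 A549 cells (5000/well, seeded 24 h prior) incubated 48 h with 3-fold serial compound dilutions premixed with HIV-backbone luciferase pseudovirions bearing EBOV GP. Entry quantified by luciferase signal, normalized to virus-alone cells. IC50 from logistic regression of dose-response curves.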

[2] = Cytotoxicity against human A549 cells assessed as reduction in cell viability by Celltiter-Glo assay; type: cell-based
Procedure, shortened: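 Low-passage A549 cells seeded at 5000/well 24 h ahead, then exposed for 48 h to 3-fold serial compound dilutions in fresh media without virus. Viability read by CellTiter-Glo luminescence and normalized to medium-only cells. CC50 from logistic regression fit of dose-response curves.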

[3] = test system: envelope glycoprotein of Marburgvirus; test: Selectivity index, ratio of CC50 for human A549 cells to IC50 for inhibition of envelope glycoprotein in HIV pseudotyped Marburgvirus infected in human A549 cells assessed as reduction in virus entry; type: toxicity, cell-based; conditions: read-out: Ratio CC50/IC50
Procedure, shortened: (§1)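 IC50 wells also got HIV luciferase pseudovirions bearing MARV GP or EBOV GP, read by luciferase. CC50 wells got fresh media, read by CellTiter-Glo. Both values come from logistic dose-response fits, and the index is CC50 divided by IC50.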

[4] = test system: envelope glycoprotein of Zaire Ebolavirus; test: Selectivity index, ratio of CC50 for human A549 cells to IC50 for inhibition of envelope glycoprotein in HIV pseudotyped Zaire Ebolavirus infected in human A549 cells assessed as reduction in virus entry; type: toxicity, cell-based; conditions: read-out: Ratio CC50/IC50; procedure, shortened: as §1

Structure (SMILES): Cc1c(Cc2ccc(-c3ccccc3C#N)cc2)c(=O)oc2cc(OCC(O)CN3CCC(C(N)=O)CC3)ccc12 (stereo not given)
- IC50 [1]: 1.8 µM
- CC50 [2]: 33.2 µM
- selectivity ratio [3]: 18.2
- selectivity ratio [4]: 17.5

Structure (SMILES): Cc1cc(=O)oc2cc(OCC(O)CN3CCC(C(N)=O)CC3)ccc12 (stereo not given)
- IC50 [1]: 9.3 µM
- CC50 [2]: > 100 µM
- selectivity ratio [3]: 12
- selectivity ratio [4]: > 10.8

Structure (SMILES): Cc1c(Cc2ccccc2)c(=O)oc2cc(OCC(O)CN3CCC(C(N)=O)CC3)ccc12 (stereo not given)
- IC50 [1]: 3.4 µM
- CC50 [2]: > 100 µM
- selectivity ratio [3]: 3.4
- selectivity ratio [4]: > 29.4

Structure (SMILES): Cc1c(Cc2ccc(F)cc2F)c(=O)oc2cc(OCC(O)CN3CCC(C(N)=O)CC3)ccc12 (stereo not given)
- IC50 [1]: 1.2 µM
- CC50 [2]: > 100 µM
- selectivity ratio [3]: 23.6
- selectivity ratio [4]: > 81.1

Structure (SMILES): Cc1c(Cc2ccc(-c3ccc(Cl)cc3)cc2)c(=O)oc2cc(OCC(O)CN3CCC(C(N)=O)CC3)ccc12 (stereo not given)
- IC50 [1]: 1.4 µM
- CC50 [2]: 32.9 µM
- selectivity ratio [3]: 31.8
- selectivity ratio [4]: 22.9

Structure (SMILES): Cc1c(Cc2ccccc2)c(=O)oc2cc(OCC(O)CNCc3cccs3)ccc12 (stereo not given)
- IC50 [1]: 3.5 µM
- CC50 [2]: 87.3 µM
- selectivity ratio [3]: 24.9
- selectivity ratio [4]: 24.9

Structure (SMILES): Cc1cc(F)ccc1Cc1c(C)c2ccc(OCC(O)CN3CCC(C(N)=O)CC3)cc2oc1=O (stereo not given)
- IC50 [1]: 1.2 µM
- CC50 [2]: > 100 µM
- selectivity ratio [3]: 33.3
- selectivity ratio [4]: > 81.1

Structure (SMILES): Cc1c(Cc2ccccc2C(F)(F)F)c(=O)oc2cc(OCC(O)CN3CCC(C(N)=O)CC3)ccc12 (stereo not given)
- IC50 [1]: 1.6 µM
- CC50 [2]: > 100 µM
- selectivity ratio [3]: 33
- selectivity ratio [4]: > 63.8

Structure (SMILES): Cc1c(Cc2ccccc2)c(=O)oc2cc(OCC(O)CNCC3CC3)ccc12 (stereo not given)
- IC50 [1]: 3 µM
- CC50 [2]: > 100 µM
- selectivity ratio [3]: 31.6
- selectivity ratio [4]: > 33.3

Structure (SMILES): Cc1c(Cc2ccccc2)c(=O)oc2cc(OCC(O)CNc3ccc(Br)cc3)ccc12 (stereo not given)
- IC50 [1]: > 100 µM
- CC50 [2]: > 100 µM
- selectivity ratio [3]: 1

Structure (SMILES): Cc1c(Cc2ccccc2)c(=O)oc2cc(OCC(O)CNc3nc4ccccc4[nH]3)ccc12 (stereo not given)
- IC50 [1]: > 100 µM
- CC50 [2]: > 100 µM
- selectivity ratio [3]: 1

Structure (SMILES): Cc1c(Cc2ccccc2)c(=O)oc2cc(OCC(O)CNCCc3cccnc3)ccc12 (stereo not given)
- IC50 [1]: 1.3 µM
- CC50 [2]: 27.4 µM
- selectivity ratio [3]: 16.4
- selectivity ratio [4]: 20.5

Structure (SMILES): Cc1c(Cc2ccccc2)c(=O)oc2cc(OCC(O)CNC3CCOCC3)ccc12 (stereo not given)
- IC50 [1]: 2.2 µM
- CC50 [2]: 38.2 µM
- selectivity ratio [3]: 17.1
- selectivity ratio [4]: 17.4

Structure (SMILES): Cc1c(Cc2ccccc2)c(=O)oc2cc(OCC(O)CNCc3ccccc3)ccc12 (stereo not given)
- IC50 [1]: 1.3 µM
- CC50 [2]: > 100 µM
- selectivity ratio [3]: 45.5
- selectivity ratio [4]: > 75

Structure (SMILES): Cc1c(Cc2ccc(-c3ccc(F)cc3)cc2)c(=O)oc2cc(OCC(O)CN3CCC(C(N)=O)CC3)ccc12 (stereo not given)
- IC50 [1]: 1.5 µM
- CC50 [2]: 19.3 µM
- selectivity ratio [3]: 18.1
- selectivity ratio [4]: 13.1

Structure (SMILES): Cc1c(Cc2ccc(Cl)cc2)c(=O)oc2cc(OCC(O)CN3CCC(C(N)=O)CC3)ccc12 (stereo not given)
- IC50 [1]: 2.5 µM
- CC50 [2]: 40 µM
- selectivity ratio [3]: 13.8
- selectivity ratio [4]: 16.3

Structure (SMILES): Cc1c(Cc2ccc(F)cc2Cl)c(=O)oc2cc(OCC(O)CN3CCC(C(N)=O)CC3)ccc12 (stereo not given)
- IC50 [1]: 3.1 µM
- CC50 [2]: 90.8 µM
- selectivity ratio [3]: 7.7
- selectivity ratio [4]: 29

Structure (SMILES): Cc1c(Cc2ccc(F)cc2)c(=O)oc2cc(OCC(O)CN3CCC(C(N)=O)CC3)ccc12 (stereo not given)
- IC50 [1]: 1.1 µM
- CC50 [2]: 89.3 µM
- selectivity ratio [3]: 83.7
- selectivity ratio [4]: 78.8

Structure (SMILES): Cc1c(Cc2ccccc2)c(=O)oc2cc(OCC(O)CNCCCO)ccc12 (stereo not given)
- IC50 [1]: 8.9 µM
- CC50 [2]: 53.4 µM
- selectivity ratio [3]: 6.3
- selectivity ratio [4]: 6

Structure (SMILES): Cc1c(Cc2ccc(C(F)(F)F)cc2)c(=O)oc2cc(OCC(O)CN3CCC(C(N)=O)CC3)ccc12 (stereo not given)
- IC50 [1]: 1.1 µM
- CC50 [2]: 89.3 µM
- selectivity ratio [3]: 83.7
- selectivity ratio [4]: 78.8

Structure (SMILES): COc1ccccc1-c1ccc(Cc2c(C)c3ccc(OCC(O)CN4CCC(C(N)=O)CC4)cc3oc2=O)cc1 (stereo not given)
- IC50 [1]: 1.5 µM
- CC50 [2]: 91.6 µM
- selectivity ratio [3]: 30

Structure (SMILES): Cc1noc(C)c1-c1ccc(Cc2c(C)c3ccc(OCC(O)CN4CCC(C(N)=O)CC4)cc3oc2=O)cc1 (stereo not given)
- IC50 [1]: 5.2 µM
- CC50 [2]: 36.9 µM
- selectivity ratio [3]: 11.4
- selectivity ratio [4]: 7.1

Structure (SMILES): Cc1c(Cc2ccccc2)c(=O)oc2cc(OCC(O)CNCCc3ccncc3)ccc12 (stereo not given)
- IC50 [1]: 0.9 µM
- CC50 [2]: > 100 µM
- selectivity ratio [3]: 36.6
- selectivity ratio [4]: > 111

Structure (SMILES): Cc1c(Cc2cccc3ccccc23)c(=O)oc2cc(OCC(O)CN3CCC(C(N)=O)CC3)ccc12 (stereo not given)
- IC50 [1]: 1.5 µM
- CC50 [2]: 42.4 µM
- selectivity ratio [3]: 36.6
- selectivity ratio [4]: 28.5

Structure (SMILES): Cc1c(Cc2ccccc2)c(=O)oc2cc(OCC(O)CNc3ccccc3)ccc12 (stereo not given)
- IC50 [1]: > 100 µM
- CC50 [2]: > 100 µM
- selectivity ratio [3]: 1

Structure (SMILES): Cc1c(Cc2cccc(F)c2)c(=O)oc2cc(OCC(O)CN3CCC(C(N)=O)CC3)ccc12 (stereo not given)
- IC50 [1]: 1.6 µM
- CC50 [2]: 53.3 µM
- selectivity ratio [3]: 22.5
- selectivity ratio [4]: 34

Structure (SMILES): Cc1c(Cc2ccc(OC(F)(F)F)cc2)c(=O)oc2cc(OCC(O)CN3CCC(C(N)=O)CC3)ccc12 (stereo not given)
- IC50 [1]: 0.5 µM
- CC50 [2]: 68.2 µM
- selectivity ratio [3]: 56.8
- selectivity ratio [4]: 136

Structure (SMILES): Cc1c(Cc2ccc(-c3ccccc3)cc2)c(=O)oc2cc(OCC(O)CN3CCC(C(N)=O)CC3)ccc12 (stereo not given)
- IC50 [1]: 0.7 µM
- CC50 [2]: > 100 µM
- selectivity ratio [3]: 111
- selectivity ratio [4]: > 143

Structure (SMILES): Cc1c(Cc2ccccc2)c(=O)oc2cc(OCC(O)CNc3cc([N+](=O)[O-])ccc3O)ccc12 (stereo not given)
- IC50 [1]: 81.3 µM
- CC50 [2]: > 100 µM
- selectivity ratio [3]: 1
- selectivity ratio [4]: 12

Structure (SMILES): Cc1c(Cc2ccc(Br)cc2)c(=O)oc2cc(OCC(O)CN3CCC(C(N)=O)CC3)ccc12 (stereo not given)
- IC50 [1]: 0.9 µM
- CC50 [2]: > 100 µM
- selectivity ratio [3]: 85.7
- selectivity ratio [4]: > 111

Structure (SMILES): Cc1c(Cc2ccccc2)c(=O)oc2cc(OCC(O)CNCCc3ccccn3)ccc12 (stereo not given)
- IC50 [1]: 3.6 µM
- CC50 [2]: 54.9 µM
- selectivity ratio [3]: 9.3
- selectivity ratio [4]: 15.6

Structure (SMILES): C#CCNCC(O)COc1ccc2c(C)c(Cc3ccccc3)c(=O)oc2c1 (stereo not given)
- IC50 [1]: 5.9 µM
- CC50 [2]: 95.5 µM
- selectivity ratio [3]: 17.2
- selectivity ratio [4]: 16.1

Structure (SMILES): Cc1c(Cc2ccccc2)c(=O)oc2cc(OCC(O)CNCCCCCCO)ccc12 (stereo not given)
- IC50 [1]: 1 µM
- CC50 [2]: 40.3 µM
- selectivity ratio [3]: 16.6

Structure (SMILES): Cc1ccc2nc(NCC(O)COc3ccc4c(C)c(Cc5ccccc5)c(=O)oc4c3)sc2c1 (stereo not given)
- IC50 [1]: 10.2 µM
- CC50 [2]: > 100 µM
- selectivity ratio [3]: 11.3
- selectivity ratio [4]: > 9.8

Structure (SMILES): Cc1c(Cc2ccc(C(C)(C)C)cc2)c(=O)oc2cc(OCC(O)CN3CCC(C(N)=O)CC3)ccc12 (stereo not given)
- IC50 [1]: 11.7 µM
- CC50 [2]: 14.7 µM
- selectivity ratio [3]: 2.5
- selectivity ratio [4]: 1.3

Structure (SMILES): COC(=O)c1ccc(Cc2c(C)c3ccc(OCC(O)CN4CCC(C(N)=O)CC4)cc3oc2=O)cc1 (stereo not given)
- IC50 [1]: 7.5 µM
- CC50 [2]: > 100 µM
- selectivity ratio [3]: 11
- selectivity ratio [4]: > 13.3

Structure (SMILES): COc1ccc(Cc2c(C)c3ccc(OCC(O)CN4CCC(C(N)=O)CC4)cc3oc2=O)c(Br)c1 (stereo not given)
- IC50 [1]: 2.5 µM
- CC50 [2]: 44.4 µM
- selectivity ratio [3]: 8.6
- selectivity ratio [4]: 18

Structure (SMILES): Cc1c(Cc2ccccc2)c(=O)oc2cc(OCC(O)CNc3nccs3)ccc12 (stereo not given)
- IC50 [1]: 2.1 µM
- CC50 [2]: 93 µM
- selectivity ratio [3]: 33.2
- selectivity ratio [4]: 44.3

Structure (SMILES): Cc1c(Cc2ccccc2)c(=O)oc2cc(OCC(O)CNn3ccnn3)ccc12 (stereo not given)
- IC50 [1]: > 100 µM
- CC50 [2]: > 100 µM
- selectivity ratio [3]: 1
